The source made the active and inactive calls. The calls are words filed in the database; no cut-off is given here.
Tests used:
HCT-116 [1] = experiment: Antiproliferative activity against human HCT116 cells after 72 hrs by SRB assay; format: functional, cell-based; conditions: HCT-116, 72 h
HCT-116 [2] = experiment: Antimigratory activity against human HCT116 cells after 24 hrs by crystal violet staining based transwell migration assay; format: functional, cell-based
How it was run: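 HCT116 cells were tested for migration through a transwell chamber at 0.5 and 1 μM, compared against an untreated (0 μM) control. Significance was assessed versus that control.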

Mus musculus [3] = experiment: Toxicity in nude mouse xenografted with human HCT116 cells assessed as change in body weight at 10 mg/kg/day, ip for 18 days; format: organism-based; conditions: in vivo, 432 h
HCT-116 [4] = experiment: Effect on total H2A protein expression in human HCT116 cells at 0.5 to 4 uM after 8 hrs by Western blot analysis; format: functional, cell-based
How it was run: (§1)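 HCT116 cells treated with test agents at the indicated concentrations for 8 h. Bmi-1, H2A-K119 ubiquitinated H2A (ub-H2A), total H2A and Ring1b detected by Western blot.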

HCT-116 [5] = experiment: Inhibition of colony formation in human HCT116 cells at 0.1 to 0.4 uM after 7 days by crystal violet staining based assay; format: functional, cell-based
Mus musculus [6] = experiment: Decrease in Bmi1 expression in tumors of nude mouse xenografted with human HCT116 cells at 10 mg/kg/day, ip for 18 days by IHC analysis; format: functional, organism-based
How it was run: (§2)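 Subcutaneous HCT116 xenografts in nude mice, randomized into groups of n = 6. Dosing was daily intraperitoneal injection for 18 days with DMSO as vehicle control. Mice were then sacrificed, and excised tumors were stained by immunohistochemistry for Ki67 and Bmi-1, compared with vehicle-treated controls.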

HT-29 = experiment: Antiproliferative activity against human HT-29 cells after 72 hrs by SRB assay; format: functional, cell-based; conditions: HT-29, 72 h
HCT-116 [7] = experiment: Inhibition of cancer stem cell proliferation in human HCT116 cells assessed as CD133/CD44-positive cell population at 1 uM after 48 hrs by flow cytometry (reference value: 85.1 to 86.6%); format: functional; set-up: scale not given: the % may be the effect or the level left
[8] = biological target: T1, Polycomb complex protein BMI-1 (Homo sapiens) (UniProt P35226); experiment: Inhibition of Bmi1 in human HCT116 cells assessed as reduction in H2A-K119Ub level after 8 hrs by Western blot analysis; format: cell-based; how it was run: as §1
T1 sequence (whole entry): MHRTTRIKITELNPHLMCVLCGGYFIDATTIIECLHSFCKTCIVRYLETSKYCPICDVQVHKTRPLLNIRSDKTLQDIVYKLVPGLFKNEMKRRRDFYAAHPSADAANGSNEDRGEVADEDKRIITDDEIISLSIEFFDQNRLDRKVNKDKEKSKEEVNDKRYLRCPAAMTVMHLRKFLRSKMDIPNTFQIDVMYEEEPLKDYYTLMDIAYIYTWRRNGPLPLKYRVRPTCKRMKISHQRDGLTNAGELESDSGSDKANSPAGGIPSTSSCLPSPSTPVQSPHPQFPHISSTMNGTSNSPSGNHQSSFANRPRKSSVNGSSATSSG

HCT-116 [9] = experiment: Induction of apoptosis in human HCT116 cells at 1 uM after 48 hrs by Annexin V/propidium iodide staining based flow cytometry relative to control; format: functional
HCT-116 [10] = experiment: Antitumor activity against human HCT116 cells xenografted in nude mouse assessed as reduction in Ki67 expression in tumor at 10 mg/kg/day, ip for 18 days by IHC analysis; format: functional, organism-based; how it was run: as §2
[11] = Selectivity index, ratio of IC50 for HAF to IC50 for human HT-29 cells; format: toxicity; conditions: HAF cells versus HT-29 cells, read-out: Ratio IC50
[12] = Antiproliferative activity against HAF after 72 hrs by SRB assay; set-up: species or system Homo sapiens
HCT-116 [13] = experiment: Effect on total Ring1b protein expression in human HCT116 cells at 0.5 to 4 uM after 8 hrs by Western blot analysis; format: functional, cell-based; how it was run: as §1
HCT-116 [14] = experiment: Antitumor activity against human HCT116 cells xenografted in nude mouse assessed as tumor growth inhibition at 10 mg/kg/day, ip for 18 days; format: functional, organism-based
How it was run: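 Nude mice bearing subcutaneous HCT116 tumors, randomized four groups (n = 6 each), including a DMSO vehicle group. Dosing was intraperitoneal once daily for 18 days, then sacrifice. Removed tumors were weighed and tumor volume recorded, and body weight was followed. Significance was tested versus vehicle control.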

HCT-8 = experiment: Antiproliferative activity against human HCT8 cells after 72 hrs by SRB assay; format: functional, cell-based; conditions: HCT-8, 72 h
HCT-116 [15] = experiment: Inhibition of Bmi1 protein expression in human HCT116 cells after 8 hrs by Western blot analysis; format: functional, cell-based
[16] = Selectivity index, ratio of IC50 for HAF to IC50 for human HCT8 cells; format: toxicity; conditions: HAF cells versus HCT8 cells, read-out: Ratio IC50
[17] = Selectivity index, ratio of IC50 for HAF to IC50 for human HCT116 cells; format: toxicity; conditions: HAF cells versus HCT116 cells, read-out: Ratio IC50
HCT-116 [18] = experiment: Potency index, ratio of PTC-209 IC50 to compound IC50 for antiproliferative activity against human HCT116 cells; format: functional

Structure (SMILES): COc1cc2c(cc1C(=O)O)CC[C@H]1C(C)(C)C(=O)C(C#N)=C[C@]21C
- IC50 (HCT-116 [1]): > 50000 nM

Structure (SMILES): COc1cc2c(cc1C(=O)Nc1ccc(Br)cc1)CC[C@H]1C(C)(C)C(=O)C(C#N)=C[C@]21C
- IC50 (HCT-116 [1]): 530 nM

Structure (SMILES): COc1cc2c(cc1C(=O)Nc1ccccc1)CC[C@H]1C(C)(C)C(=O)C(C#N)=C[C@]21C
- IC50 (HCT-116 [1]): 760 nM

Structure (SMILES): COc1cc(Br)c(Nc2nc(-c3c(C)nc4ncccn34)cs2)c(Br)c1
- Activity (HCT-116 [2]): Dose-dependent effect
- Activity (Mus musculus [3]): Non-Toxic
- Activity (HCT-116 [4]): inactive
- inhibition (HCT-116 [5]): Active
- Activity (Mus musculus [6]): Active
- IC50 (HT-29): 610 nM
- Activity (HCT-116 [7]): 79.7%
- inhibition [8]: Dose-dependent effect
- Activity (HCT-116 [9]): 14.74%
- Activity (HCT-116 [10]): Active
- selectivity ratio [11]: 1.6 to 1.7
- IC50 [12]: 1.03 µM
- Activity (HCT-116 [13]): inactive
- TGI (HCT-116 [14]): Active
- IC50 (HCT-8): 590 nM
- inhibition (HCT-116 [15]): Dose-dependent effect
- IC50 (HCT-116 [15]; HCT-116, 8 h): 700 nM
- IC50 (HCT-116 [1]): 650 nM
- selectivity ratio [16]: 1.6 to 1.7
- selectivity ratio [17]: 1.6 to 1.7

Structure (SMILES): CNC(=O)c1cc2c(cc1OC)[C@@]1(C)C=C(C#N)C(=O)C(C)(C)[C@@H]1CC2
- IC50 (HCT-116 [1]): 8540 nM

Structure (SMILES): C=CCOc1ccc(NC(=O)c2cc3c(cc2OC)[C@@]2(C)C=C(C#N)C(=O)C(C)(C)[C@@H]2CC3)cc1
- IC50 (HCT-116 [1]): 560 nM

Structure (SMILES): COC(=O)c1ccc(NC(=O)c2cc3c(cc2OC)[C@@]2(C)C=C(C#N)C(=O)C(C)(C)[C@@H]2CC3)cc1
- IC50 (HCT-116 [1]): 690 nM

Structure (SMILES): COc1cc2c(cc1C(=O)Nc1ccc(C(F)(F)F)cc1)CC[C@H]1C(C)(C)C(=O)C(C#N)=C[C@]21C
- IC50 (HCT-116 [1]): 320 nM

Structure (SMILES): COc1cc2c(cc1C(=O)Nc1ccc(C#N)cc1)CC[C@H]1C(C)(C)C(=O)C(C#N)=C[C@]21C
- IC50 (HCT-116 [1]): 570 nM

Structure (SMILES): COc1cc2c(cc1C(=O)Nc1cccc(OC(F)(F)F)c1)CC[C@H]1C(C)(C)C(=O)C(C#N)=C[C@]21C
- IC50 (HT-29): 560 nM
- selectivity ratio [11]: 6.2 to 8.3
- IC50 [12]: 3.57 µM
- IC50 (HCT-8): 580 nM
- IC50 (HCT-116 [1]): 430 nM
- selectivity ratio [16]: 6.2 to 8.3
- selectivity ratio [17]: 6.2 to 8.3

Structure (SMILES): COc1cc2c(cc1C(=O)NCc1ccc(OC(F)(F)F)cc1)CC[C@H]1C(C)(C)C(=O)C(C#N)=C[C@]21C
- IC50 (HT-29): 1370 nM
- selectivity ratio [11]: 3.2 to 5
- IC50 [12]: 5.19 µM
- IC50 (HCT-8): 1600 nM
- IC50 (HCT-116 [1]): 1040 nM
- selectivity ratio [16]: 3.2 to 5
- selectivity ratio [17]: 3.2 to 5

Structure (SMILES): COc1cc2c(cc1C(=O)Nc1ccc(Cl)cc1)CC[C@H]1C(C)(C)C(=O)C(C#N)=C[C@]21C
- IC50 (HCT-116 [1]): 670 nM

Structure (SMILES): COc1cc2c(cc1C(=O)Nc1ccc(OC(F)(F)F)cc1)CC[C@H]1C(C)(C)C(=O)C(C#N)=C[C@]21C
- Ratio IC50 (HCT-116 [18]): 2
- IC50 (HT-29): 540 nM
- selectivity ratio [11]: 5.4 to 10.7
- IC50 [12]: 3.22 µM
- IC50 (HCT-8): 600 nM
- IC50 (HCT-116 [1]): 300 nM
- selectivity ratio [16]: 5.4 to 10.7
- selectivity ratio [17]: 5.4 to 10.7

Structure (SMILES): COc1cc2c(cc1C(=O)Nc1ccc(C(C)=O)cc1)CC[C@H]1C(C)(C)C(=O)C(C#N)=C[C@]21C
- inhibition (HCT-116 [15]): Active
- IC50 (HCT-116 [1]): 2100 nM

Structure (SMILES): COc1cc2c(cc1C(=O)Nc1ccc(C(N)=O)cc1)CC[C@H]1C(C)(C)C(=O)C(C#N)=C[C@]21C
- IC50 (HCT-116 [1]): 850 nM

Structure (SMILES): COc1cc2c(cc1C(=O)Oc1ccccc1)CC[C@H]1C(C)(C)C(=O)C(C#N)=C[C@]21C
- IC50 (HCT-116 [1]): 1310 nM

Structure (SMILES): COc1cc2c(cc1C(=O)Nc1ccc(N)cc1)CC[C@H]1C(C)(C)C(=O)C(C#N)=C[C@]21C
- IC50 (HCT-116 [1]): 750 nM

Structure (SMILES): COc1cc2c(cc1C(=O)Nc1ccc(OC(F)(F)F)cc1)CC[C@H]1C(C)(C)C(=O)C=C[C@]21C
- IC50 (HT-29): 4090 nM
- selectivity ratio [11]: 3 to 3.8
- IC50 [12]: 17.1 µM
- IC50 (HCT-8): 5670 nM
- inhibition (HCT-116 [15]): inactive
- IC50 (HCT-116 [1]): 4560 nM
- selectivity ratio [16]: 3 to 3.8
- selectivity ratio [17]: 3 to 3.8

Structure (SMILES): CC1(C)C(=O)C(C#N)=C[C@]2(C)c3cc(O)c(C(=O)Nc4ccc(OC(F)(F)F)cc4)cc3CC[C@@H]12
- IC50 (HT-29): 2380 nM
- selectivity ratio [11]: 4.5 to 6.9
- IC50 [12]: 13.8 µM
- IC50 (HCT-8): 3060 nM
- inhibition (HCT-116 [15]): inactive
- IC50 (HCT-116 [1]): 2000 nM
- selectivity ratio [16]: 4.5 to 6.9
- selectivity ratio [17]: 4.5 to 6.9

Structure (SMILES): CCOc1ccc(NC(=O)c2cc3c(cc2OC)[C@@]2(C)C=C(C#N)C(=O)C(C)(C)[C@@H]2CC3)cc1
- IC50 (HCT-116 [1]): 820 nM

Structure (SMILES): COC(=O)[C@]12CCC(C)(C)C[C@H]1[C@H]1C(=O)C=C3[C@@]4(C)C=C(C#N)C(=O)C(C)(C)[C@@H]4CC[C@@]3(C)[C@]1(C)CC2 [BARDOXOLONE METHYL]
- IC50 (HT-29): 280 nM
- selectivity ratio [11]: 7.2 to 8.4
- IC50 [12]: 2.1 µM
- IC50 (HCT-8): 290 nM
- inhibition (HCT-116 [15]): Active
- IC50 (HCT-116 [1]): 250 nM
- selectivity ratio [16]: 7.2 to 8.4
- selectivity ratio [17]: 7.2 to 8.4

Structure (SMILES): COc1cc2c(cc1C(=O)NCC(=O)O)CC[C@H]1C(C)(C)C(=O)C(C#N)=C[C@]21C
- IC50 (HCT-116 [1]): > 50000 nM

Structure (SMILES): COc1cc2c(cc1C(=O)NNc1ccc(OC(F)(F)F)cc1)CC[C@H]1C(C)(C)C(=O)C(C#N)=C[C@]21C
- IC50 (HT-29): 1620 nM
- selectivity ratio [11]: 2.8 to 5
- IC50 [12]: 4.55 µM
- IC50 (HCT-8): 1310 nM
- IC50 (HCT-116 [1]): 900 nM
- selectivity ratio [16]: 2.8 to 5
- selectivity ratio [17]: 2.8 to 5

Source: ChEMBL document CHEMBL4266059, “Synthesis of Cyanoenone-Modified Diterpenoid Analogs as Novel Bmi-1-Mediated Antitumor Agents” (ACS Med Chem Lett, 2018)
